The values that follow come from paper PMC12679430 (RSC Advances, 2025).

In data set [1] the test system is Hela cells. The data set is described as follows: Antiproliferative assay. In kind it is cell-based. Particulars: Homo sapiens, 72 h, read-out: Antiproliferative IC50, Hela.
For data set [2], the system named is SiHa cells. The data set is described as follows: Antiproliferative assay. It counts as cell-based. Particulars: Homo sapiens, 72 h, read-out: Antiproliferative IC50, SiHa.
Data set [3] deals with human normal cervical epithelial cells (HcerEpic). The data set is described as follows: Toxicity in normal cervical epithelial cells. The settings on record: Epithelial cell, read-out: IC50, HcerEpic. In kind it is cell-based. The method in brief:
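Cells grown in IMDM with 20% FBS, 100 U/mL penicillin and 100 µg mL−1 streptomycin at 37 °C, humidified 5% CO2. Serially diluted test compound applied for 72 h. Alamar blue (1 mM stock solution) then added for another 5–6 h, with the signal read at 530/590 nm. Data normalised to DMSO vehicle, mean of three independent measurements, and IC50 fitted from the curves.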

A short description of data set [4]: Microsomal stability assay. In kind it is in vitro ADME. The settings on record: human, human liver microsomes, pH 7.4. For orientation: Microsomes from liver hold many membrane-bound enzymes, among them those of drug oxidation.
For data set [5] the following is noted: in clinical; cited from earlier work.

Take `O=C(CCCCCCNC(=O)c1cnc(N(c2ccccc2)c2ccccc2)nc1)NO` [ACY1215]: the IC50 (commonly the concentration needed to halve the response being measured) in data set [1] is 6.8 ± 0.35 µM; in data set [2], 11.3 ± 0.8 µM; in data set [3], more than 50 µM. Besides, in data set [4], the half-life (as a rule, the time in which the quantity being followed falls by half) at 0.5 µM was 6.7 h.

On to `O=C(NO)c1ccc(CN(c2cnccn2)c2cnccn2)cc1` [KA2507], for which the dose-limiting toxicities result in data set [5] is “no dose-limiting toxicities”.
